# From PMC5377441 (International Journal for Parasitology: Drugs and Drug …, 2017)
# Where two headings read alike, the source gives them in different places. Marks after values point to notes of the source that are not given here.
# Columns and labels:
# [1] = assay type: in vivo, C57BL/10 mice
# trichuriasis = conditions: ref Keiser and Utzinger, 2008; cited from earlier work
# T. muris [2] = assay: Drug uptake by T. muris in vivo; set-up: species or system Trichuris muris in C57BL/10 mice; conditions: for drug quantity in worms, maximum: in vivo
# [3] = assay type: in vivo, NMRI mice; conditions: for albendazole in small intestinal mucosa / albendazole in stomach content: intraperitoneal 100 mg/kg, 2 h
# H. polygyrus [4] = assay: In vitro drug uptake and elimination by H. polygyrus; assay type: in vitro ADME, Heligmosomoides polygyrus
# hookworm infections = conditions: single oral dosage; ref Keiser and Utzinger, 2008; cited from earlier work
# H. polygyrus [5] = assay: Uptake of albendazole and its metabolites by H. polygyrus in vivo; set-up: species or system Heligmosomoides polygyrus in NMRI mice; conditions: for albendazole in worms: oral 100 mg/kg, average
# How it was run: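 Female NMRI mice were infected by oral gavage with 80 H. polygyrus L3. Groups received 100 mg/kg albendazole, albendazole after 50 mg/kg ABT given 16 h earlier, or albendazole sulfoxide, orally or intraperitoneally. Four mice per time point were killed at 2, 5 or 8 h (intraperitoneal groups at 2 h only). Worms were recovered, and drug was quantified by HPLC-UV/vis and reported per ten worms.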
# T. muris [6] = assay: In vitro drug uptake and elimination by T. muris; assay type: in vitro ADME, Trichuris muris; conditions: 24 h
# adult T. muris = conditions: incubation at >600 μM, 72 h; ref Keiser et al., 2012; cited from earlier work
# adult H. polygyrus [7] = assay: In vitro drug activity against adult H. polygyrus, phenotypic readout; assay type: cell-based, Heligmosomoides polygyrus; conditions: 200 μM, 72 h
# How it was run: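 Adult H. polygyrus were dissected from NMRI mice from ten days post-infection onward. Four worms per drug were incubated in 2 ml at 200 μM for 72 h, with DMSO-matched worms as controls. Motility, transparency and morphology were scored from 3 (normal) to 0 (highly impaired or dead). Runs were done in duplicate and repeated once.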
# H. polygyrus [8] = conditions: oral 100 mg/kg, ref Unpublished data, cited from earlier work
# T. muris [9] = conditions: ref Keiser et al., 2013, cited from earlier work
# adult H. polygyrus [10] = conditions: 100 μM, 72 h; ref Unpublished data; cited from earlier work
structure (smiles),measurement,setting,value
"CCCSc1ccc2nc(NC(=O)OC)[nH]c2c1 [Albendazole, albendazole]",albendazole in stomach content,"[1]; intraperitoneal 100 mg/kg, 2 h",139 µmol/g
same,albendazole in the mucosa of the large intestine,"[1]; intraperitoneal 100 mg/kg, 2 h",8 µmol/g
same,albendazole in small intestine content,"[1]; oral 100 mg/kg, 5 and 8 h",around 5 μmol/g
same,albendazole in large intestinal content,"[1]; oral 100 mg/kg, 2 h",208 µmol/g
same,albendazole in small intestine content,"[1]; oral 100 mg/kg, 2 h",394 µmol/g
same,albendazole in the mucosa of the small intestine,"[1]; oral 100 mg/kg, 2 h",5 µmol/g
same,albendazole in large intestinal content,"[1]; oral 100 mg/kg, 5 h",57 µmol/g
same,albendazole in large intestinal content,"[1]; oral 100 mg/kg, 8 h",16 µmol/g
same,albendazole in stomach content,"[1]; oral 100 mg/kg, average between 2 and 8 h",114 µmol/g
same,cure rate,trichuriasis,below 36%
same,"drug quantity in worms, maximum",T. muris [2],up to 31 nmol per ten T. muris
same,albendazole in small intestinal mucosa,[3],not found
same,albendazole in stomach content,[3],2217 µmol/g
same,albendazole in the mucosa,"[3]; oral 100 mg/kg, 8 h",13 µmol/g
same,albendazole in large intestine content,"[3]; oral 100 mg/kg, end of the decrease over time (2-8 h)",99 µmol/g
same,albendazole in large intestine content,"[3]; oral 100 mg/kg, start of the decrease over time (2-8 h)",462 µmol/g
same,albendazole sulfone in the culture medium,"H. polygyrus [4]; incubation 5 to 100 μM, 24 h",could not be quantified
same,ABZ in worms,"H. polygyrus [4]; incubation at 5 μM, 24 h",13 ± 6 nmol/10 worms
same,ABZ in worms,"H. polygyrus [4]; incubation at 10 μM, 24 h",16 ± 5 nmol/10 worms
same,ABZ in worms,"H. polygyrus [4]; incubation at 25 μM, 24 h",5 ± 8 nmol/10 worms
same,ABZ in worms,"H. polygyrus [4]; incubation at 50 μM, 24 h",28 ± 4 nmol/10 worms
same,"albendazole in worms, plateau","H. polygyrus [4]; incubation at 50 μM, longer than 8 h",29 nmol/10 worms
same,ABZ in worms,"H. polygyrus [4]; incubation at 75 μM, 24 h",55 ± 49 nmol/10 worms
same,ABZ in worms,"H. polygyrus [4]; incubation at 100 μM, 24 h",10 ± 21 nmol/10 worms
same,cure rate,hookworm infections,72%
same,"albendazole quantity in worms, maximum","H. polygyrus [5]; in vivo, 100 mg/kg",up to 10 nmol per ten H. polygyrus
same,albendazole in worms,H. polygyrus [5],6.2 nmol/10 worms
same,albendazole sulfone in the culture medium,T. muris [6]; incubation 5 to 100 μM,not detected
same,ABZ in worms,T. muris [6]; incubation at 5 μM,94 ± 44 nmol/10 worms
same,ABZ in worms,T. muris [6]; incubation at 10 μM,176 ± 83 nmol/10 worms
same,ABZ in worms,T. muris [6]; incubation at 25 μM,263 ± 173 nmol/10 worms
same,ABZ in worms,T. muris [6]; incubation at 50 μM,551 ± 528 nmol/10 worms
same,ABZ in worms,T. muris [6]; incubation at 75 μM,598 ± 336 nmol/10 worms
same,ABZ in worms,T. muris [6]; incubation at 100 μM,641 ± 467 nmol/10 worms
same,Drug effect,adult T. muris,<50% ^b
same,Drug effect (reduction of parasite viability),adult H. polygyrus [7],50% [200 μM]
same,Drug effect (reduction of parasite viability),adult H. polygyrus [7]; listed as albendazole,50%
same,Worm burden reduction,H. polygyrus [8]; 100 mg/kg,100% [100 mg/kg] ^a
same,Worm burden reduction,"H. polygyrus [8]; listed as albendazole, 100 mg/kg",100%
same,Worm burden reduction,T. muris [9]; oral 300 mg/kg,42% [300 mg/kg] ^c
"CCC[S+]([O-])c1ccc2[nH]c(NC(=O)OC)nc2c1 (stereo not drawn) [Albendazole sulfoxide, albendazole sulfoxide]",albendazole in small intestinal mucosa,[3],no albendazole was detected
same,albendazole in stomach content,[3],no albendazole was detected
same,"albendazole sulfoxide in plasma, compared to the albendazole treatment","[3]; oral 100 mg/kg, 5 h",5.2 fold
same,albendazole sulfoxide in the mucosa of the small intestine,"[3]; oral 100 mg/kg, 5 h",137 µmol/g
same,albendazole sulfoxide in the mucosa of the small intestine,"[3]; oral 100 mg/kg, other time points (2 and 8 h)",below 27 μmol/g
same,albendazole in the culture medium,"H. polygyrus [4]; incubation 5 to 100 μM, 24 h",Neither albendazole nor albendazole sulfone could be quantified
same,albendazole sulfone in the culture medium,"H. polygyrus [4]; incubation 5 to 100 μM, 24 h",Neither albendazole nor albendazole sulfone could be quantified
same,albendazole in worms,H. polygyrus [5],No albendazole was detected
same,Drug effect (reduction of parasite viability),adult H. polygyrus [7],60% [200 μM]
same,Drug effect (reduction of parasite viability),adult H. polygyrus [7]; listed as albendazole sulfoxide,60%
"COC(=O)Nc1nc2ccc(C(=O)c3ccccc3)cc2[nH]1 [Mebendazole, mebendazole]",concentration at 2 h,"[1]; C57BL/10, mouse, plasma, intraperitoneal, 100 mg/kg",3.6 µM
same,mebendazole in the mucosa of the large intestine,"[1]; intraperitoneal 100 mg/kg, 2 h",1 µmol/g
same,mebendazole in the mucosa of the small intestine,"[1]; intraperitoneal 100 mg/kg, 2 h",4 µmol/g
same,administered drug in the large intestine,"[1]; oral 100 mg/kg, 2 h",18 µmol/g
same,administered drug in the mucosa of the large intestine,"[1]; oral 100 mg/kg, 2 h",3 µmol/g
same,administered drug in the mucosa of the small intestine,"[1]; oral 100 mg/kg, 2 h",8 µmol/g
same,administered drug in the small intestine,"[1]; oral 100 mg/kg, 2 h",222 µmol/g
same,administered drug in the stomach,"[1]; oral 100 mg/kg, 2 h",215 µmol/g
same,administered drug in the large intestine,"[1]; oral 100 mg/kg, 5 h",100 µmol/g
same,administered drug in the mucosa of the large intestine,"[1]; oral 100 mg/kg, 5 h",5 µmol/g
same,administered drug in the mucosa of the small intestine,"[1]; oral 100 mg/kg, 5 h",6 µmol/g
same,administered drug in the large intestine,"[1]; oral 100 mg/kg, 8 h",40 µmol/g
same,administered drug in the mucosa of the large intestine,"[1]; oral 100 mg/kg, 8 h",2 µmol/g
same,administered drug in the mucosa of the small intestine,"[1]; oral 100 mg/kg, third value, time not given",4 µmol/g
same,cure rate,trichuriasis,below 36%
same,"drug quantity in worms, maximum",T. muris [2],≤ 21 nmol per ten T. muris
same,mebendazole in worms,"T. muris [2]; intraperitoneal 100 mg/kg, 2 h",5 nmol/10 worms
same,mebendazole in worms,"T. muris [2]; oral 100 mg/kg, unchanged over time, close to LLOQ",20 nmol/10 worms
same,Drug effect,adult H. polygyrus [10],0% [100 μM] ^a
same,MBZ in worms,T. muris [6]; incubation at 5 μM,482 ± 388 nmol/10 worms
same,MBZ in worms,T. muris [6]; incubation at 10 μM,626 ± 463 nmol/10 worms
same,MBZ in worms,T. muris [6]; incubation at 25 μM,672 ± 251 nmol/10 worms
same,MBZ in worms,T. muris [6]; incubation at 50 μM,826 ± 390 nmol/10 worms
same,MBZ in worms,T. muris [6]; incubation at 75 μM,910 ± 362 nmol/10 worms
same,MBZ in worms,T. muris [6]; incubation at 100 μM,861 ± 503 nmol/10 worms
same,Drug effect,adult T. muris,<50% ^b
same,Worm burden reduction,H. polygyrus [8],59% [100 mg/kg] ^a
same,Worm burden reduction,T. muris [9]; oral 150 mg/kg,68% [150 mg/kg] ^c
